Test results: ChEMBL document CHEMBL1151448, “Comparative antianaerobic activities of doripenem determined by MIC and time-kill analysis” (2008)
Values after ≈ are worked out from the molar mass of the structure shown. Active and inactive are the calls of the source. The rule behind the calls is not given here.

Legend:
Bacteroides fragilis [1] = experiment: Bactericidal activity against beta lactamase-positive Bacteroides fragilis isolated from intra-abdominal infection and pelvic inflammatory disease patients assessed as bacterial killing at 2 times MIC after 48 hrs by time kill analysis; type: functional
Outline: (§1)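 Macrodilution time-kill in prereduced brucella broth with 5% laked horse blood, hemin 5 μg/ml and vitamin K1 1 μg/ml, at final inoculum 10^6–10^7 CFU/ml. […] Viable counts were taken at 6, 12, 24 and 48 h on plates incubated 48 h anaerobically. 99.9% kill was taken as bactericidal.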

[2] = tested on: Enterocloster clostridioformis; experiment: Antimicrobial activity against Clostridium clostridioforme isolated from intra-abdominal infection and pelvic inflammatory disease patients after 48 hrs by agar dilution method; type: functional
Outline: (§2)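 CLSI agar dilution on brucella blood agar supplemented with laked sheep blood, hemin and vitamin K. Inocula of about 1 × 10^5 CFU/spot were applied by Steers replicator, and plates were incubated 48 h at 35°C in an anaerobic glove box. MIC was the concentration giving marked growth reduction versus the anaerobic control plate. QC strains were included each run, and β-lactamase was detected by Cefinase disk.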

Anaerococcus tetradius = experiment: Antimicrobial activity against Anaerococcus tetradius isolated from intra-abdominal infection and pelvic inflammatory disease patients after 48 hrs by agar dilution method; type: functional; outline: as §2
Porphyromonas gingivalis = experiment: Antimicrobial activity against Porphyromonas gingivalis isolated from intra-abdominal infection and pelvic inflammatory disease patients after 48 hrs by agar dilution method; type: functional; outline: as §2
Prevotella buccae = experiment: Antimicrobial activity against beta lactamase-positive Prevotella buccae isolated from intra-abdominal infection and pelvic inflammatory disease patients after 48 hrs by agar dilution method; type: functional; details: Segatella buccae; outline: as §2
Fusobacterium nucleatum [3] = experiment: Antimicrobial activity against beta lactamase-positive Fusobacterium nucleatum isolated from intra-abdominal infection and pelvic inflammatory disease patients after 48 hrs by agar dilution method; type: functional; outline: as §2
Prevotella intermedia [4] = experiment: Antimicrobial activity against beta lactamase-positive Prevotella intermedia isolated from intra-abdominal infection and pelvic inflammatory disease patients after 48 hrs by agar dilution method; type: functional; outline: as §2
Clostridioides difficile [5] = experiment: Bactericidal activity against Clostridium difficile isolated from intra-abdominal infection and pelvic inflammatory disease patients assessed as 99.9% bacterial killing at 2 times MIC after 48 hrs by time kill analysis; type: functional, organism-based; outline: as §1
Prevotella intermedia [6] = experiment: Antimicrobial activity against beta lactamase-positive Prevotella intermedia isolated from intra-abdominal infection and pelvic inflammatory disease patients after 48 hrs by time kill analysis; type: functional
Outline: (§3)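 The MIC was read by inspecting macrodilution time-kill tubes. Vials held prereduced brucella broth with 5% laked horse blood cells, hemin 5 μg/ml and vitamin K1 1 μg/ml. Final inoculum was 10^6–10^7 CFU/ml, prepared inside the anaerobe chamber. Vials were incubated 48 h at 35°C in a shaking water bath.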

[7] = tested on: Bacteroides thetaiotaomicron; experiment: Bactericidal activity against beta lactamase-positive Bacteroides thetaiotaomicron isolated from intra-abdominal infection and pelvic inflammatory disease patients assessed as bacterial killing at 2 times MIC after 48 hrs by time kill analysis; type: functional; outline: as §1
Finegoldia magna [8] = experiment: Antimicrobial activity against Finegoldia magna isolated from intra-abdominal infection and pelvic inflammatory disease patients after 48 hrs by agar dilution method; type: functional; outline: as §2
Fusobacterium varium = experiment: Antimicrobial activity against Fusobacterium varium isolated from intra-abdominal infection and pelvic inflammatory disease patients after 48 hrs by agar dilution method; type: functional; outline: as §2
Clostridium perfringens = experiment: Antimicrobial activity against Clostridium perfringens isolated from intra-abdominal infection and pelvic inflammatory disease patients after 48 hrs by agar dilution method; type: functional
Outline: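 CLSI agar dilution on brucella blood agar supplemented with laked sheep blood, hemin and vitamin K. Inoculum about 1 × 10^5 CFU/spot, applied by Steers replicator. Plates incubated 48 h at 35°C in an anaerobic glove box. MIC is the concentration giving marked growth reduction versus the anaerobic control plate. Standard QC strains included in each run.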

[9] = tested on: Clostridium paraputrificum; experiment: Antimicrobial activity against Clostridium paraputrificum isolated from intra-abdominal infection and pelvic inflammatory disease patients after 48 hrs by agar dilution method; type: functional; outline: as §2
[10] = tested on: Bacteroides thetaiotaomicron; experiment: Antimicrobial activity against beta lactamase-positive Bacteroides thetaiotaomicron isolated from intra-abdominal infection and pelvic inflammatory disease patients after 48 hrs by agar dilution method; type: functional; outline: as §2
Finegoldia magna [11] = experiment: Bactericidal activity against beta lactamase-positive Finegoldia magna isolated from intra-abdominal infection and pelvic inflammatory disease patients assessed as bacterial killing at 2 times MIC after 48 hrs by time kill analysis; type: functional
Outline: (§4)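 Anaerobic macrodilution time-kill. Inoculum from brucella blood plates, prepared and diluted in prereduced brucella broth inside the anaerobe chamber. Final 10^6 to 10^7 CFU/ml in prereduced brucella broth with 5% laked horse blood cells, 5 μg/ml hemin and 1 μg/ml vitamin K1. […] Shaken at 35°C for 48 h. Viable counts taken at 6, 12, 24 and 48 h. 99.9% kill taken as bactericidal.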

Clostridioides difficile [12] = experiment: Bactericidal activity against Clostridium difficile isolated from intra-abdominal infection and pelvic inflammatory disease patients assessed as bacterial killing at MIC after 24 hrs by time kill analysis; type: functional; outline: as §1
[13] = tested on: Peptoniphilus asaccharolyticus; experiment: Antimicrobial activity against Peptoniphilus asaccharolyticus isolated from intra-abdominal infection and pelvic inflammatory disease patients after 48 hrs by agar dilution method; type: functional; outline: as §2
Parvimonas micra = experiment: Antimicrobial activity against Micromonas micros isolated from intra-abdominal infection and pelvic inflammatory disease patients after 48 hrs by agar dilution method; type: functional; outline: as §2
Phocaeicola vulgatus = experiment: Antimicrobial activity against beta lactamase-positive Bacteroides vulgatus isolated from intra-abdominal infection and pelvic inflammatory disease patients after 48 hrs by agar dilution method; type: functional; outline: as §2
Bacteroides fragilis [14] = experiment: Antimicrobial activity against beta lactamase-positive Bacteroides fragilis isolated from intra-abdominal infection and pelvic inflammatory disease patients after 48 hrs by time kill analysis; type: functional; outline: as §3
Fusobacterium nucleatum [15] = experiment: Bactericidal activity against beta lactamase-positive Fusobacterium nucleatum isolated from intra-abdominal infection and pelvic inflammatory disease patients assessed as bacterial killing at 2 times MIC after 48 hrs by time kill analysis; type: functional; outline: as §4
Fusobacterium nucleatum [16] = experiment: Bactericidal activity against beta lactamase-positive Fusobacterium nucleatum isolated from intra-abdominal infection and pelvic inflammatory disease patients assessed as bacterial killing at MIC after 24 hrs by time kill analysis; type: functional; outline: as §4
Fusobacterium nucleatum [17] = experiment: Antimicrobial activity against beta lactamase-positive Fusobacterium nucleatum isolated from intra-abdominal infection and pelvic inflammatory disease patients after 48 hrs by time kill analysis; type: functional; outline: as §3
Prevotella disiens = experiment: Antimicrobial activity against beta lactamase-positive Prevotella disiens isolated from intra-abdominal infection and pelvic inflammatory disease patients after 48 hrs by agar dilution method; type: functional; outline: as §2
Clostridium cadaveris = experiment: Antimicrobial activity against Clostridium cadaveris isolated from intra-abdominal infection and pelvic inflammatory disease patients after 48 hrs by agar dilution method; type: functional; outline: as §2
Finegoldia magna [18] = experiment: Bactericidal activity against beta lactamase-positive Finegoldia magna isolated from intra-abdominal infection and pelvic inflammatory disease patients assessed as 99.9% bacterial killing at 2 times MIC after 48 hrs by time kill analysis; type: functional, organism-based; outline: as §1
Clostridioides difficile [19] = experiment: Bactericidal activity against Clostridium difficile isolated from intra-abdominal infection and pelvic inflammatory disease patients assessed as bacterial killing at 2 times MIC after 48 hrs by time kill analysis; type: functional; outline: as §1
Thomasclavelia ramosa = experiment: Antimicrobial activity against Clostridium ramosum isolated from intra-abdominal infection and pelvic inflammatory disease patients after 48 hrs by agar dilution method; type: functional; outline: as §2

Compound: C[C@@H](O)[C@H]1C(=O)N2C(C(=O)O)=C(S[C@@H]3CN[C@H](C(=O)N(C)C)C3)[C@H](C)[C@H]12 [MEROPENEM]
- Activity (Bacteroides fragilis [1]): 99%
- MIC [2]: 1 µg/mL (≈ 2.61 µM)
- MIC (Anaerococcus tetradius): 0.03 µg/mL (≈ 0.0782 µM)
- MIC50 (Anaerococcus tetradius): 0.03 µg/mL (≈ 0.0782 µM)
- MIC (Porphyromonas gingivalis): ≤ 0.016 µg/mL
- MIC (Prevotella buccae): 0.06 µg/mL (≈ 0.156 µM)
- MIC50 (Prevotella buccae): 0.06 µg/mL (≈ 0.156 µM)
- MIC90 (Prevotella buccae): 0.06 µg/mL (≈ 0.156 µM)
- MIC (Fusobacterium nucleatum [3]): ≤ 0.016 µg/mL
- MIC50 (Fusobacterium nucleatum [3]): ≤ 0.016 µg/mL
- MIC90 (Fusobacterium nucleatum [3]): 0.03 µg/mL (≈ 0.0782 µM)
- MIC50 (Prevotella intermedia [4]): 0.03 µg/mL (≈ 0.0782 µM)
- MIC90 (Prevotella intermedia [4]): 0.125 µg/mL (≈ 0.326 µM)
- Activity (Clostridioides difficile [5]): inactive
- MIC (Prevotella intermedia [6]): 0.03 µg/mL (≈ 0.0782 µM)
- Activity [7]: 99%
- MIC (Finegoldia magna [8]): 0.06 µg/mL (≈ 0.156 µM)
- MIC50 (Finegoldia magna [8]): 0.06 µg/mL (≈ 0.156 µM)
- MIC90 (Finegoldia magna [8]): 0.125 µg/mL (≈ 0.326 µM)
- MIC50 (Fusobacterium varium): 0.125 µg/mL (≈ 0.326 µM)
- MIC90 (Fusobacterium varium): 0.25 µg/mL (≈ 0.652 µM)
- MIC (Clostridium perfringens): ≤ 0.016 µg/mL
- MIC50 (Clostridium perfringens): ≤ 0.016 µg/mL
- MIC90 (Clostridium perfringens): ≤ 0.016 µg/mL
- MIC [9]: 0.25 µg/mL (≈ 0.652 µM)
- MIC50 [10]: 0.25 µg/mL (≈ 0.652 µM)
- MIC90 [10]: 0.5 µg/mL (≈ 1.3 µM)
- Activity (Finegoldia magna [11]): 99%
- Activity (Clostridioides difficile [12]): 90%
- MIC [13]: ≤ 0.016 µg/mL
- MIC50 [13]: ≤ 0.016 µg/mL
- MIC90 [13]: 0.03 µg/mL (≈ 0.0782 µM)
- MIC (Parvimonas micra): 0.03 µg/mL (≈ 0.0782 µM)
- MIC50 (Parvimonas micra): 0.03 µg/mL (≈ 0.0782 µM)
- MIC90 (Parvimonas micra): 0.25 µg/mL (≈ 0.652 µM)
- MIC50 (Phocaeicola vulgatus): 0.25 µg/mL (≈ 0.652 µM)
- MIC90 (Phocaeicola vulgatus): 1 µg/mL (≈ 2.61 µM)
- MIC (Bacteroides fragilis [14]): 0.125 µg/mL (≈ 0.326 µM)
- Activity (Fusobacterium nucleatum [15]): 99%
- Activity (Fusobacterium nucleatum [16]): 90%
- MIC (Fusobacterium nucleatum [17]): 0.008 µg/mL (≈ 0.0209 µM)
- MIC (Prevotella disiens): 0.03 µg/mL (≈ 0.0782 µM)
- MIC50 (Prevotella disiens): 0.03 µg/mL (≈ 0.0782 µM)
- MIC90 (Prevotella disiens): 0.125 µg/mL (≈ 0.326 µM)
- MIC (Clostridium cadaveris): 0.03 µg/mL (≈ 0.0782 µM)
- Activity (Finegoldia magna [18]): inactive
- Activity (Clostridioides difficile [19]): 99%
- MIC50 (Thomasclavelia ramosa): 1 µg/mL (≈ 2.61 µM)
